“Also recorded” adds a separate entry of the source.

The values below come from article PMC7240828 (ACS Omega, 2020).

In series [1] the target is T1, SGLT1 (Homo sapiens, UniProt P13866).
T1 sequence (P13866 1-664): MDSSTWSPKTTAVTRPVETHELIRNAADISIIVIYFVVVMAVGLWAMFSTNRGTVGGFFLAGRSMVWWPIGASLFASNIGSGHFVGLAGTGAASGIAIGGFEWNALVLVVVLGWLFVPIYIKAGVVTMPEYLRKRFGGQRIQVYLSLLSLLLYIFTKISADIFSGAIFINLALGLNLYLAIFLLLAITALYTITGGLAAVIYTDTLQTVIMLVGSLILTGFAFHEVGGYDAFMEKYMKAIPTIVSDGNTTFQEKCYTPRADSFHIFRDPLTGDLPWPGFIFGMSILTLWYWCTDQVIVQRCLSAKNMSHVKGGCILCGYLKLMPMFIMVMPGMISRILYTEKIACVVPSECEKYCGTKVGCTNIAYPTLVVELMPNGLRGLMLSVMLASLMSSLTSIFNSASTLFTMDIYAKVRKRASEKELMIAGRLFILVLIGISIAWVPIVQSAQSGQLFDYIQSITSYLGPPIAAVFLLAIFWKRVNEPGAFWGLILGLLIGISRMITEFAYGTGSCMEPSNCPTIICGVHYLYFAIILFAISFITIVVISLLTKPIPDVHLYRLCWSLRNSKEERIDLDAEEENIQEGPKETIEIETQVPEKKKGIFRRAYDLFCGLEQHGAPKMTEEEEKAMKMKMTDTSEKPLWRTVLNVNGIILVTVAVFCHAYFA
In words: Flavonoid uptake/transport in Caco-2 BBe1 cells with phloridzin. Conditions: 50 μM flavonoid, 4 h; for fold change of glycoside transport by phloridzin-mediated inhibition: 1 μM phloridzin 30 min pretreatment, basolateral transport; for effect of phloridzin on cellular uptake and transport of the flavonoid / effect of phloridzin on cellular uptake of the flavonoid: 1 μM phloridzin; for effect of phloridzin on cellular uptake of the flavonoid: cell lysate. It counts as in vitro ADME. The method, boiled down: (§1)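 Quantitation was by HPLC on a phenyl-hexyl column (DAD, 360 and 520 nm), using external standard curves from 0–50 μM. Values are expressed as percent of the amount added apically. Data are mean ± SEM of at least three independent experiments.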

The subject of series [2] is Caco-2 BBe1 monolayers. It is filed as in vitro ADME, human. Conditions: 50 μM apical, 0.5, 2 and 4 h, cell lysate and basolateral compartment. The method, boiled down:
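Cells at passage 50–60 were grown on PET inserts (3 × 10^4 cells/well) in supplemented high-glucose DMEM at 37 °C, 5% CO2. Monolayers with TEER >400 Ω cm2 on day 9 were used. 50 μM test compound in HBSS pH 6.4 was applied apically, with HBSS/10 mM HEPES pH 7.4 basolaterally. Basolateral medium and sonicated, methanol/2% FA-extracted lysates were sampled at 0.5, 2 and 4 h.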

Series [3] concerns Caco-2 BBe1 cells. The experiment in a line: Cellular glucose. It counts as cell-based, human. Conditions: 50 μM, 2 h pretreatment, 2-NBDG fluorescence, vs positive control. Put shortly: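 Cells seeded at 1 × 10^5 per well and grown overnight, then PBS-washed. Pretreated with 50 μM test compound in glucose-free DMEM for 2 h. Glucose-free DMEM containing 300 μg/mL 2-NBDG was then added for another 2 h. After a PBS wash, fluorescence was read at ex 485/em 535 nm and compared with the positive control group.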

The target of series [4] is T2, GLUT2 (Homo sapiens, UniProt P11168).
T2 sequence (P11168 1-524): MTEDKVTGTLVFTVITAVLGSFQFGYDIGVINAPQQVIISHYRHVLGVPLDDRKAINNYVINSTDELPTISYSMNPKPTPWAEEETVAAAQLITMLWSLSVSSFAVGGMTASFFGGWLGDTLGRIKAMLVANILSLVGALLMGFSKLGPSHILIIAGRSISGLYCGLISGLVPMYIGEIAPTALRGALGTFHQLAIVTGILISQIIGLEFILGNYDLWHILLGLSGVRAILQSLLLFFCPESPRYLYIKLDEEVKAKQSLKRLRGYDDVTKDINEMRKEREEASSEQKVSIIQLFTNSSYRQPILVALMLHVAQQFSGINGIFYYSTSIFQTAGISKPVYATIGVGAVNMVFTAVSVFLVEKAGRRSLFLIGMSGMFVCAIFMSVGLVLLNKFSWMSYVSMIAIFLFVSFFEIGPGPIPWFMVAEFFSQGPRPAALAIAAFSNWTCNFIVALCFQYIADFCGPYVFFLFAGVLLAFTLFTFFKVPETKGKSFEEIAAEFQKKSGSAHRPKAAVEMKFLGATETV
In words: Flavonoid uptake/transport in Caco-2 BBe1 cells with phloretin. Conditions: 1 μM phloretin, 50 μM flavonoid, 4 h, cell lysate. It is filed as in vitro ADME. Put shortly:
as §1

Series [5] deals with Caco-2 cells. Conditions: SGLT1-depended manner; cited from earlier work.

As for `OC[C@H]1O[C@@H](Oc2cc3c(O)cc(O)cc3[o+]c2-c2ccc(O)c(O)c2)[C@H](O)[C@@H](O)[C@@H]1O` [C-3-G, cyanidin 3-O-glucoside], in series [1], the “fold change of glycoside transport by phloridzin-mediated inhibition” value (“fold change … by phloridzin-mediated inhibition” below) is recorded as 3.29 fold; the “effect of phloridzin on cellular uptake and transport of the flavonoid” value was “significantly reduced the amount of cellular and transported”; the “effect of phloridzin on cellular uptake of the flavonoid” value is “less significant”. For the same compound, in series [2], the “cellular uptake and transport kinetics” value is “continued to increase as the incubation period extends from 30 min to 4 h”.
Regarding `O=c1c(O[C@@H]2O[C@H](CO)[C@@H](O)[C@H](O)[C@H]2O)c(-c2ccc(O)c(O)c2)oc2cc(O)cc(O)c12` [Q-3-G, quercetin 3-β-D-glucoside], in series [1], the “fold change … by phloridzin-mediated inhibition” value was determined as 2.31 fold; the “effect of phloridzin on cellular uptake and transport of the flavonoid” value is “significantly reduced the amount of cellular and transported”.
In the case of `Oc1cc(O)c2cc(O)c(-c3ccc(O)c(O)c3)[o+]c2c1` [cyanidin], in series [1], the “effect of phloridzin on cellular uptake and transport of the flavonoid” value was “no effect on the uptake and transport”. Further, the “cellular uptake and transport kinetics” value in series [2] is recorded as “noticeable decrease; also recorded: readily permeated into the intestinal mucosa within 2 h”. For the same compound, the “inhibition of glucose uptake” value in series [3] is listed as “significantly blocked the glucose uptake”.
For `OC[C@H]1O[C@@H](Oc2cc3c(O[C@@H]4O[C@H](CO)[C@@H](O)[C@H](O)[C@H]4O)cc(O)cc3[o+]c2-c2ccc(O)c(O)c2)[C@H](O)[C@@H](O)[C@@H]1O` [cyanin, cyanidin 3,5-diglucoside], in series [1], the “fold change … by phloridzin-mediated inhibition” value came out at 6.45 fold; the “effect of phloridzin on cellular uptake and transport of the flavonoid” value was “significantly reduced the amount of cellular and transported”; the “effect of phloridzin on cellular uptake of the flavonoid” value is “significantly inhibited by phloridzin”. Also, the “cellular uptake and transport kinetics” value in series [2] was “continued to increase as the incubation period extends from 30 min to 4 h”. For the same compound, the “effect of phloretin on cellular uptake of the flavonoid” value in series [4] is “significantly inhibited cellular uptake”.
For `O=c1c(O)c(-c2ccc(O)c(O)c2)oc2cc(O)cc(O)c12` [quercetin], the “effect of phloridzin on cellular uptake and transport of the flavonoid” value in series [1] is “no effect on the uptake and transport”. In addition, in series [2], the “cellular uptake and transport kinetics” value is recorded as “both concentrations continued to increase; also recorded: readily permeated into the intestinal mucosa within 2 h”. The “inhibition of glucose uptake” value in series [3] is recorded as “significantly blocked the glucose uptake”.
Turning to `C[C@@H]1O[C@@H](OC[C@H]2O[C@@H](Oc3c(-c4ccc(O)c(O)c4)oc4cc(O)cc(O)c4c3=O)[C@H](O)[C@@H](O)[C@@H]2O)[C@H](O)[C@H](O)[C@H]1O` [rutin, quercetin 3-rutinoside], in series [1], the “fold change … by phloridzin-mediated inhibition” value is on record as 5.77 fold; the “effect of phloridzin on cellular uptake and transport of the flavonoid” value was “significantly reduced the amount of cellular and transported”. Besides, the “inhibition of glucose uptake” value in series [5] was “inhibited glucose uptake”.
